From ChEMBL document CHEMBL4680100, “Revisiting the SAR of the Antischistosomal Aryl Hydantoin (Ro 13-3978)” (J Med Chem, 2016)
Converted amounts (≈) assume the structure as drawn.

Experiments:
[1] = Octanol/water partition coefficient, logD of the compound at pH 7.4 by HPLC analysis
Albumin = Albumin (Homo sapiens, UniProt P02768); test: Protein binding in immobilized human serum albumin by HPLC analysis; format: ADME; settings: isolated protein
How it was run: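 Binding estimated from gradient HPLC retention on a human albumin column, correlated against standard compounds of known protein binding.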

[2] = Kinetic solubility of the compound in 0.01 M HCl at pH 2 by nephelometry; format: physicochemical; settings: read-out: Kinetic_solubility
[3] = Kinetic solubility of compound at pH 6.5 phosphate buffer by nephelometry; format: physicochemical; settings: read-out: Kinetic_solubility
[4] = Intrinsic clearance in human liver microsome in presence of NADPH-regenerating system incubated over 60 mins by LC-MS analysis; settings: microsomes, 1 h
[5] = Intrinsic clearance in mouse liver microsome in presence of NADPH-regenerating system incubated over 60 mins by LC-MS analysis; settings: microsomes, 1 h
Schistosoma mansoni [6] = test: Antischistosomal activity against Schistosoma mansoni infected in NMRI mouse assessed as reduction in total worm burden at 100 mg/kg, po administered as single dose starting on day 49 post-infection and measured at 28 days post treatment relative to control; format: functional; design: scale not given: the % may be the effect or the level left; settings: time 28 day
How it was run: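 S. mansoni-infected NMRI mice treated on day 49 post-infection with a single oral dose, dissolved or suspended in 7% v/v Tween 80, 3% v/v ethanol (10 mL/kg), five mice per group. Sacrificed and dissected 28 d post-treatment; worms counted to give total worm burden reduction versus untreated controls. Kruskal–Wallis test on medians, treatment versus control.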

L6 = test: Cytotoxicity against rat L6 cells assessed as reduction in cell viability at up to 30 uM; format: cell-based
[7] = Cmax in male Swiss mouse at 100 mg/kg, po administered via gavage measured upto 48 hrs postdose by LC-MS analysis; format: ADME, organism-based; design: route oral, dose 100 mg/kg, time <=48; settings: in vivo
How it was run: (§1)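 Nonfasted male Swiss outbred mice (25–33 g, 7 per compound, fed ad libitum) were gavaged once at 10 mL/kg. Vehicle was 7% v/v Tween 80, 3% v/v ethanol in water, dosed within 1 h of preparation. Blood was drawn 0.25–48 h postdose (n = 2 per time point) into heparin with stabilizer, and plasma was quantified by LCMS. Noncompartmental analysis.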

[8] = AUC (0 to last) in male Swiss mouse at 100 mg/kg, po administered via gavage measured upto 48 hrs postdose by LC-MS analysis; format: ADME, organism-based; design: route oral, dose 100 mg/kg, time <=48; settings: in vivo
Schistosoma mansoni [9] = test: Antischistosomal activity against adult Schistosoma mansoni cercariae infected in mouse assessed as effective dose causing reduction in worm burden; format: functional
Schistosoma mansoni [10] = test: Antischistosomal activity against juvenile Schistosoma mansoni cercariae infected in mouse assessed as effective dose causing reduction in worm burden; format: functional
Androgen receptor [11] = target: T1, Androgen receptor (Homo sapiens, UniProt P10275)
T1 sequence (P10275 whole entry): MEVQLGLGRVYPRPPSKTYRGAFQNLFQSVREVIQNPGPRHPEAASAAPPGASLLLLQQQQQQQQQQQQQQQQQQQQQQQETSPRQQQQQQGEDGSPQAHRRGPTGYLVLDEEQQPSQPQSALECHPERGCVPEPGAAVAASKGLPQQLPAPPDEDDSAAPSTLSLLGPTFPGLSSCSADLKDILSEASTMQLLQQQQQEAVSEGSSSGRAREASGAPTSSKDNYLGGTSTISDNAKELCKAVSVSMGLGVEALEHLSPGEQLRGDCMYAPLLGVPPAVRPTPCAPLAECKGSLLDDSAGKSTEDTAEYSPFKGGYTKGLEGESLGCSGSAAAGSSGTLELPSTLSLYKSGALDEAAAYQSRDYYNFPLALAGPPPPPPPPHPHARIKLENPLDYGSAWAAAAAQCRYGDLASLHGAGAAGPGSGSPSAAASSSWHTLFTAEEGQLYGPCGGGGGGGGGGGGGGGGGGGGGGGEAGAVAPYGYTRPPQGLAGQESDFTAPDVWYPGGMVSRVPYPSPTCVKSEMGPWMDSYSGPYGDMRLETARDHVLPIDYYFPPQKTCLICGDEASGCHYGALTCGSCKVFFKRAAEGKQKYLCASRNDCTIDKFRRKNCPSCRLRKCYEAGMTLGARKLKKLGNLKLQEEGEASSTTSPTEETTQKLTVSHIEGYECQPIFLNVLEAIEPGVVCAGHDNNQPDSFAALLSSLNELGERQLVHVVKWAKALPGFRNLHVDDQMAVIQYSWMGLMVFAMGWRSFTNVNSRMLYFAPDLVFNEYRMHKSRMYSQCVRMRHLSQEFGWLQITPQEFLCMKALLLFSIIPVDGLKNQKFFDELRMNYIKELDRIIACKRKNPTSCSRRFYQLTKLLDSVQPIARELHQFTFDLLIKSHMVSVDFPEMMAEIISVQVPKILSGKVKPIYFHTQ

[12] = Tmax in male Swiss mouse at 100 mg/kg, po administered via gavage measured upto 48 hrs postdose by LC-MS analysis; format: ADME, organism-based; settings: in vivo; how it was run: as §1
Androgen receptor [13] = target: T1, Androgen receptor; settings: lapc4
Schistosoma mansoni [14] = test: Antischistosomal activity against Schistosoma mansoni infected in mouse assessed as effective dose causing reduction in worm burden; format: functional

Chain of Albumin (P02768 whole entry): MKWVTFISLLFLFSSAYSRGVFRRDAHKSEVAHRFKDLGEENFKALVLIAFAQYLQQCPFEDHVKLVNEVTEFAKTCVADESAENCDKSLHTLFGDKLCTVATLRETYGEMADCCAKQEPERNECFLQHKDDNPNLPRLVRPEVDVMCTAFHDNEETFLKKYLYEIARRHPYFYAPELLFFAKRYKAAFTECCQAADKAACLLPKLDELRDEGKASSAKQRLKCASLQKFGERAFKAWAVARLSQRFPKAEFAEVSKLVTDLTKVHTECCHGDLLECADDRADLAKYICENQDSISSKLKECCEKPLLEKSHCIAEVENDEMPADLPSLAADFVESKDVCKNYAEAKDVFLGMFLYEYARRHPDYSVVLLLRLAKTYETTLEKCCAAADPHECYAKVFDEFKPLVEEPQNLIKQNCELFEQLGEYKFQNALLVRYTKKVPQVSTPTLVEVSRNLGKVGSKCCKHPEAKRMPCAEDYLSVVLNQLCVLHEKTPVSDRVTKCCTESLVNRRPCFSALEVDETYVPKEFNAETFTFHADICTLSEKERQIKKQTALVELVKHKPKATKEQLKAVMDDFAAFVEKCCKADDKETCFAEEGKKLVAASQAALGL

| SMILES | logD [1] | PPB (Albumin) [%] | solubility kinetic [2] [µg/mL] | solubility kinetic [3] [µg/mL] | CLH [4] [µL/min/mg] | CLH [5] [µL/min/mg] | Activity (Schistosoma mansoni [6]) [%] | Activity (L6) | Cmax [7] [µM] | AUClast [8] [µM·h] | ED50 (Schistosoma mansoni [9]) [mg/kg] | ED50 (Schistosoma mansoni [10]) [mg/kg] | IC50 (Androgen receptor [11]) [µM] | Tmax [12] [h] | IC50 (Androgen receptor [13]) | ED50 (Schistosoma mansoni [14]) [mg/kg] |
| --- | --- | --- | --- | --- | --- | --- | --- | --- | --- | --- | --- | --- | --- | --- | --- | --- |
| CC1(C)NC(=O)N(c2ccc(F)c(C(F)(F)F)c2)C1=O | 2.7 | 52.1 | > 100 | > 100 | 8 | < 7 | 95 | Non-Toxic | 124 | 2740 | 15 | 140 | 4.4 | – | – | – |
| CC1(C)C(=O)N(c2ccc(F)c(C(F)(F)F)c2)C(=O)N1S(C)(=O)=O | 3.8 | 66 | 1.6 (≈ 4.34 µM) | 1.6 (≈ 4.34 µM) | < 7 | < 7 | 19 | Non-Toxic | – | – | – | – | 6.3 | – | – | – |
| CC1(C)NC(=O)N(c2ccc(F)c(C(F)F)c2)C1=O | 2.2 | 20.4 | > 100 | > 100 | < 7 | < 7 | 94 | Non-Toxic | 112 | 3190 | – | – | ≥ 10 | 3 | – | – |
| CN(C)C(=O)c1cc(N2C(=O)NC(C)(C)C2=O)ccc1F | 0.9 | 5.9 | > 100 | > 100 | < 7 | < 7 | 30 | Non-Toxic | 488 | 1360 | – | – | 9.1 | 1 | – | – |
| CC1(C)NC(=O)N(c2ccnc(C(F)(F)F)c2)C1=O | 1.9 | 22.7 | > 100 | > 100 | < 7 | < 7 | 100 | Non-Toxic | 155 | 6480 | – | – | 4.5 | 7 | – | – |
| CC1(C)C(=O)N(c2ccc(F)c(C(F)(F)F)c2)C(=O)N1S(=O)(=O)c1ccccc1 | 4.6 | 96.1 | < 1.6 | < 1.6 | 210 | 160 | 44 | Non-Toxic | – | – | – | – | 4.3 | – | – | – |
| O=C1NC2(CCCC2)C(=O)N1c1ccc(F)c(C(F)(F)F)c1 | 3.2 | 70.4 | 50 (≈ 158 µM) | 50 (≈ 158 µM) | 33 | 93 | 61 | Non-Toxic | 15 | 106 | – | – | 0.99 | 1 | – | – |
| CN1C(=O)N(c2ccc(F)c(C(F)(F)F)c2)C(=O)C1(C)C | 3.2 | 40.9 | 50 (≈ 164 µM) | 50 (≈ 164 µM) | 16 | 65 | 93 | Non-Toxic | – | – | – | – | 1.3 | 1 | – | – |
| CC1(C)C(=O)N(c2ccc(F)c(C(F)(F)F)c2)C(=O)N1CC(N)=O | 2.2 | 20.3 | 50 (≈ 144 µM) | 50 (≈ 144 µM) | < 7 | < 7 | 25 | Non-Toxic | – | – | – | – | – | – | Not Active | – |
| CC1(C)NC(=O)N(c2cccc(C(F)(F)F)c2)C1=O | 2.5 | 49.3 | > 100 | > 100 | < 7 | < 7 | 80 | Non-Toxic | – | – | – | – | 6 | – | – | – |
| CC1(C)C(=O)N(c2ccc(F)c(C(F)(F)F)c2)C(=O)N1CCc1ccccc1 | 4.6 | 96.2 | 12.5 (≈ 31.7 µM) | 25 (≈ 63.4 µM) | > 870 | 740 | 54 | Non-Toxic | – | – | – | – | 2.4 | – | – | – |
| CCN1C(=O)N(c2ccc(F)c(C(F)(F)F)c2)C(=O)C1(C)C | 3.5 | 49.3 | 50 (≈ 157 µM) | 25 (≈ 78.5 µM) | 30 | 32 | 98 | Non-Toxic | 11.1 | 103 | – | – | 0.14 | 1 | – | – |
| COC(=O)C(C)(C)NC(=O)Nc1ccc(F)c(C(F)(F)F)c1 | – | – | – | – | – | – | – | – | – | – | – | – | – | – | – | 62 |
